Experimental data from paper PMC8591627 (ACS infectious diseases, 2021).
Converted amounts (≈) assume the structure as drawn. “And” between values parts separate entries of the source, which are not always exact repeats. Identical values can stand only once.

How the values were obtained:
MRSA ATCC 43300 = test: MIC, drug susceptibility assay; format: cell-based, Staphylococcus aureus; settings: 18 h, 37 °C, visual inspection
Vero cells = format: cell-based; settings: 72 h
S. aureus (ATCC 43300) = test: Nitric oxide release assay, DAF-FM diacetate; format: cell-based, Staphylococcus aureus; settings: 100 μM, over 2 h; positive control DEA-NONOate
Outline: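 ATCC 43300 in Mueller-Hinton medium at OD600 0.2 was loaded with 10 μM DAF-FM diacetate for 30 min in the dark. Cells were then exposed to 100 μM test compound or 100 μM DEA-NONOate for 120 min. Controls were medium alone, bacteria alone, and bacteria with dye. Fluorescence (ex 495/em 515 nm) was read in triplicate.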

[1] = test system: S. aureus LAC pLL39_yceI1; test: MIC; format: cell-based, Staphylococcus aureus; settings: genotype pLL39_yceI1, LAC background
[2] = test system: S. aureus LAC yceI::Tn pLL39; test: MIC; format: cell-based, Staphylococcus aureus; settings: genotype yceI::Tn pLL39, LAC background
LAC pEPSA5_yceI = test: MIC; format: cell-based, Staphylococcus aureus; settings: for MIC: LAC pEPSA5_yceI
Outline: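 LAC strains carried empty pEPSA5 or pEPSA5_yceI (yceI under a xylose-inducible promoter). They were grown overnight with or without xylose induction; for the azoR overexpression set, pEPSA strains were cultured with 1% xylose. The 1/1000 inoculum went into Mueller-Hinton broth with serial compound dilutions, incubated statically at 37 °C for 18 h. Values represent three independent experiments.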

LAC yceI::Tn = test: MIC; format: cell-based, Staphylococcus aureus; settings: genotype yceI::Tn, LAC background
Outline: (§1)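 Overnight cultures were grown in 5 mL Mueller-Hinton at 37 °C with shaking at 200 rpm. They were diluted 1/1000 into 96-well plates holding serial dilutions of test compound in Mueller-Hinton broth. Plates were sealed against drying and incubated statically at 37 °C for 18 h before reading. All strains are isogenic and in the LAC background.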

LAC azoR::Tn = test: MIC; format: cell-based, Staphylococcus aureus; settings: genotype azoR::Tn, LAC background
Outline: as §1

LAC yceI::Tn azoR2 = test: MIC; format: cell-based, Staphylococcus aureus
Outline: as §1

LAC yceI::Tn azoR3 = test: MIC; format: cell-based, Staphylococcus aureus
LAC yceI::Tn pCM28 = test: MIC; format: cell-based, Staphylococcus aureus
Outline: as §1

LAC yceI::Tn pCM28_azoR = test: MIC; format: cell-based, Staphylococcus aureus
Outline: as §1

[3] = test system: LAC yceI::Tn azoR1 pCM28_azoR; test: MIC; format: cell-based, Staphylococcus aureus
Outline: as §1

[4] = test system: LAC yceI::Tn azoR2 pCM28_azoR; test: MIC; format: cell-based, Staphylococcus aureus
Outline: as §1

LAC yceI::Tn azoR3 pCM28 = test: MIC; format: cell-based, Staphylococcus aureus
Outline: as §1

[5] = test system: LAC yceI::Tn azoR3 pCM28_azoR; test: MIC; format: cell-based, Staphylococcus aureus
Outline: as §1

LAC yceI::Tn azoR4 pCM28 = test: MIC; format: cell-based, Staphylococcus aureus
Outline: as §1

[6] = test system: LAC yceI::Tn azoR4 pCM28_azoR; test: MIC; format: cell-based, Staphylococcus aureus
Outline: as §1

O=C(Nc1cc(Cl)cc2cccnc12)c1ccc([N+](=O)[O-])s1 [JSF-3151]
MRSA ATCC 43300 MIC (MRSA ATCC 43300): 4.0 μg/mL and 12 μM | MRSA ATCC 43300 MIC (MRSA ATCC 43300; listed as Z296972134 (3151)): 4.0 μg/mL and 12 μM | Vero cell CC50 (Vero cells): > 50 µg/mL | CC50 (Vero cells; read-out: Vero cell CC50): > 150 µM | intrabacterial NO• release (DAF-FM) (S. aureus (ATCC 43300)): neither DAF-FM (over 2 h) nor the Griess reagent (over 48 h) evidenced NO• production | MIC [1]: 50 µg/mL (≈ 150 µM) | MIC [2]: 0.78 µg/mL (≈ 2.34 µM) | MIC (LAC pEPSA5_yceI; growth with xylose +): >50 µg/mL | MIC (LAC pEPSA5_yceI; growth with xylose −): 3.1 µg/mL (≈ 9.29 µM) | resistance versus strain carrying empty vector pEPSA5 (LAC pEPSA5_yceI; overnight induction with xylose): > 64 fold | MIC (LAC yceI::Tn): 0.78 µg/mL (≈ 2.34 µM) | MIC (LAC azoR::Tn): 50 µg/mL (≈ 150 µM) | MIC shift versus yceI::Tn parental strain (LAC yceI::Tn azoR2; azoR2 (Trp60stop)): 32 fold | MIC (LAC yceI::Tn azoR2; genotype yceI::Tn azoR2): 25 µg/mL (≈ 74.9 µM) | MIC shift versus yceI::Tn parental strain (LAC yceI::Tn azoR3; azoR3 (Thr121Ile)): 64 fold | MIC (LAC yceI::Tn azoR3; genotype yceI::Tn azoR3): >50 µg/mL | MIC (LAC yceI::Tn pCM28): 0.78 µg/mL (≈ 2.34 µM) | MIC (LAC yceI::Tn pCM28_azoR): 0.78 µg/mL (≈ 2.34 µM) | MIC [3]: 3.1 µg/mL (≈ 9.29 µM) | MIC [4]: 1.5 µg/mL (≈ 4.49 µM) | MIC (LAC yceI::Tn azoR3 pCM28): >50 µg/mL | MIC [5]: 1.5 µg/mL (≈ 4.49 µM) | MIC (LAC yceI::Tn azoR4 pCM28): 25 µg/mL (≈ 74.9 µM) | MIC [6]: 1.5 µg/mL (≈ 4.49 µM)
